# Reference: ChEMBL document CHEMBL1133733, “Anilides of (R)-trifluoro-2-hydroxy-2-methylpropionic acid as inhibitors of pyruvate dehydrogenase kinase” (J Med Chem, 2000)
# The source made the active and inactive calls. No cut-off for these calls is given here.
# Key:
# [1] = target: T1, Pyruvate dehydrogenase kinase (Rattus norvegicus) (UniProt Q63065+A6IPZ9+Q64536+O54937); assay: In vivo percent of control lactate in 24 hr fasted rats at 100 umol/kg oral dose after 5 hours; assay type: functional, organism-based
# Summary of the method: (§1)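 Normal Sprague–Dawley rats, n = 6/group, fasted 24 h, then dosed orally (μmol/kg); blood lactate sampled at 2, 2.5 or 5 h postdose and expressed as percent of control; significance p < 0.05.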
# [2] = target: T1, Pyruvate dehydrogenase kinase (Rattus norvegicus); assay: In vivo percent of control lactate in 24 hr fasted rats at 100 umol/kg oral dose after 2.5 hours; assay type: functional, organism-based; summary of the method: as §1
# [3] = target: T1, Pyruvate dehydrogenase kinase (Rattus norvegicus); assay: In vivo percent of control lactate in 24 hr fasted rats at 10 uM/kg oral dose after 2.5 hours; assay type: functional, organism-based; summary of the method: as §1
# [4] = target: T1, Pyruvate dehydrogenase kinase (Rattus norvegicus); assay: In vivo percent of control lactate in 24 hr fasted rats at 30 uM/kg oral dose after 2.5 hours; assay type: functional, organism-based; summary of the method: as §1
# [5] = target: T1, Pyruvate dehydrogenase kinase (Rattus norvegicus); assay: In vivo percent of control lactate in 24 hr fasted rats at 30 uM/kg oral dose; assay type: functional, organism-based; conditions: 30 umol/kg; summary of the method: as §1
# [6] = target: T1, Pyruvate dehydrogenase kinase (Rattus norvegicus); assay: In vivo percent of control lactate in 24 hr fasted rats at 300 umol/kg oral dose after 2.5 hours; assay type: functional, organism-based; summary of the method: as §1
# [7] = target: T1, Pyruvate dehydrogenase kinase (Rattus norvegicus); assay: In vivo percent of control lactate in 24 hr fasted rats at 300 umol/kg oral dose after 5 hours; assay type: functional, organism-based; summary of the method: as §1
# [8] = target: T1, Pyruvate dehydrogenase kinase (Rattus norvegicus); assay: In vivo percent of control lactate in 24 hr fasted rats at 250 umol/kg oral dose; assay type: functional, organism-based; summary of the method: as §1
# [9] = species: Homo sapiens; assay: Effective concentration in human fibroblasts for increased oxidation of lactate; assay type: functional, organism-based
# Summary of the method: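 Human fibroblasts incubated with [14C]lactate; PDH complex activation read as conversion of [14C]lactate to 14CO2 (modified Ofenstein assay); EC50 (μM ± standard error).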
# [10] = target: Pyruvate dehydrogenase kinase (Homo sapiens) (UniProt Q15119+Q15120+Q16654+Q15118); assay: In vitro inhibition of pyruvate dehydrogenase kinase (PDHK) in primary enzymatic assay; Inactive; assay type: protein assay; conditions: Sus scrofa
# Summary of the method: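 Primary high-throughput enzymatic assay of PDH kinase inhibition using commercial porcine PDH complex; IC50 reported as μM ± standard error.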
# [11] = target: T1, Pyruvate dehydrogenase kinase (Rattus norvegicus); assay: In vivo percent of control lactate in 24 hr fasted rats at 100 umol/kg oral dose; assay type: functional, organism-based; summary of the method: as §1
# [12] = target: T1, Pyruvate dehydrogenase kinase (Rattus norvegicus); assay: In vivo percent of control lactate in 24 hr fasted rats at 30 uM/kg oral dose after 5 hours; assay type: functional, organism-based; summary of the method: as §1
# [13] = Cmax after oral dosing of 100 umol/Kg; assay type: ADME, organism-based; parameters: dose 100 umol/Kg, route oral; conditions: in vivo
# Summary of the method: (§2)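 Plasma levels of parent drug profiled in rats after a single oral dose; t1/2, AUC (0–8 h), Tmax and Cmax derived from the plasma concentration–time profile.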
# [14] = Half-life after oral administration (100 uM/Kg); assay type: ADME, organism-based; conditions: in vivo; summary of the method: as §2
# [15] = Area Under Curve after oral dosing of 100 uM/Kg; assay type: ADME; summary of the method: as §2
# [16] = Tmax after oral dosing of 100 uM/Kg; assay type: ADME, organism-based; conditions: in vivo; summary of the method: as §2
compound,measurement,setting,value
CC(C)CNS(=O)(=O)c1ccc(NC(=O)[C@@](C)(O)C(F)(F)F)c(Cl)c1,Control,[1],60%
same,Control,[2],69%
same,Control,[3],100%
same,Control,[4],83%
CC(C)[C@@H](C(=O)[O-])N(C)C(=O)c1ccc(NC(=O)[C@@](C)(O)C(F)(F)F)c(Cl)c1.[Na+],Control,[5],87%
CC(C)CNS(=O)(=O)c1ccc(NC(=O)C(C)(C)O)c(Cl)c1,Control,[1],95%
same,Control,[2],101%
same,Control,[6],69%
same,Control,[7],76%
C[C@@](O)(C(=O)Nc1ccc(S(=O)(=O)N2CCC(N)C2)cc1Cl)C(F)(F)F (stereo partly specified),Control,[1],70%
same,Control,[2],82%
C[C@@H](C(=O)[O-])N(C)C(=O)c1ccc(NC(=O)[C@@](C)(O)C(F)(F)F)c(Cl)c1.[Na+],Control,[5],94%
COC(=O)[C@H](Cc1c[nH]c2ccccc12)N(C)C(=O)c1ccc(NC(=O)[C@@](C)(O)C(F)(F)F)c(Cl)c1,Control,[5],102%
C[C@@](O)(C(=O)Nc1ccc(S(=O)(=O)NCCN2CCOCC2)cc1Cl)C(F)(F)F,Control,[1],84%
same,Control,[2],71%
C[C@@](O)(C(=O)Nc1ccc(S(C)(=O)=O)cc1Cl)C(F)(F)F,Control,[8],65%
CC(O)(C(=O)Nc1ccc(C(=O)N2CCCCC2)cc1Cl)C(F)(F)F (stereo unspecified),EC50,[9],0.71 µM
CCCCCCNC(=O)c1ccc(NC(=O)C(C)(O)C(F)(F)F)c(Cl)c1 (stereo unspecified),EC50,[9],5.5 µM
CC(O)(C(=O)Nc1cccc(C(=O)c2ccccc2)c1Cl)C(F)(F)F (stereo unspecified),EC50,[9],11 µM
C=CCNS(=O)(=O)c1ccc(NC(=O)[C@@](C)(O)C(F)(F)F)c(Cl)c1,Control,[1],62%
same,Control,[2],76%
COc1ccc(Cl)c(NC(=O)C(C)(O)C(F)(F)F)c1 (stereo unspecified),NA,[10],inactive
CCOCCCNS(=O)(=O)c1ccc(NC(=O)[C@@](C)(O)C(F)(F)F)c(Cl)c1,Control,[1],70%
same,Control,[2],72%
CC(O)(C(=O)Nc1ccc(C(=O)c2ccccc2)cc1Cl)C(F)(F)F (stereo unspecified),EC50,[9],30 µM
CC(O)(C(=O)Nc1ccccc1-c1ccccc1)C(F)(F)F (stereo unspecified),NA,[10],inactive
C[C@@](O)(C(=O)Nc1ccc(S(=O)(=O)NCCc2ccc(F)cc2)cc1Cl)C(F)(F)F,Control,[1],69%
same,Control,[2],124%
C[C@@](O)(C(=O)Nc1ccc(C(=O)NCCCO)cc1Cl)C(F)(F)F,Control,[11],88%
CC(=O)c1ccccc1NC(=O)C(C)(O)C(F)(F)F (stereo unspecified),EC50,[9],14 µM
C[C@@](O)(C(=O)Nc1ccc(C(=O)N2CCOCC2)cc1Cl)C(F)(F)F,Control,[11],64%
CC(O)(C(=O)Nc1cc(C(=O)N2CCCCC2)ccc1Cl)C(F)(F)F (stereo unspecified),NA,[10],inactive
COc1ccc(NC(=O)C(C)(O)C(F)(F)F)cc1 (stereo unspecified),EC50,[9],43.1 µM
CC(O)(C(=O)Nc1cc(C(=O)O)ccc1Cl)C(F)(F)F (stereo unspecified),NA,[10],inactive
Cc1cccc(C)c1NC(=O)C(C)(O)C(F)(F)F (stereo unspecified),NA,[10],inactive
C[C@@](O)(C(=O)Nc1ccc(S(=O)(=O)NCCCN2CCCC2=O)cc1Cl)C(F)(F)F,Control,[1],52%
same,Control,[12],66%
same,Control,[2],51%
same,Control,[4],87%
C[C@@](O)(C(=O)Nc1ccc(C(=O)N[C@@H](CCc2ccccc2)C(=O)O)cc1Cl)C(F)(F)F,Control,[5],97%
C[C@@](O)(C(=O)Nc1ccc(S(=O)(=O)N2CCNCC2)cc1Cl)C(F)(F)F,Control,[6],77%
CC(O)(C(=O)Nc1cccc(C(F)(F)F)c1)C(F)(F)F (stereo unspecified),NA,[10],inactive
C[C@@](O)(C(=O)Nc1ccc(C(=O)N[C@@H](Cc2ccccc2)C(=O)[O-])cc1Cl)C(F)(F)F.[Na+],Control,[11],115%
COC(=O)c1ccc(Cl)c(NC(=O)C(C)(O)C(F)(F)F)c1 (stereo unspecified),NA,[10],inactive
CC(O)(C(=O)Nc1ccc(C#N)cc1Cl)C(F)(F)F (stereo unspecified),Control,[8],78%
COC(=O)c1cccc(NC(=O)C(C)(O)C(F)(F)F)c1Cl (stereo unspecified),EC50,[9],13.8 µM
C[C@@](O)(C(=O)Nc1ccc(C(=O)NCCCCCC(=O)[O-])cc1Cl)C(F)(F)F.[Na+],Control,[11],94%
C[C@@](O)(C(=O)Nc1ccc(C(=O)O)cc1Cl)C(F)(F)F,EC50,[9],1.4 µM
CC(O)(C(=O)Nc1cccc(C(=O)c2ccccc2)c1)C(F)(F)F (stereo unspecified),EC50,[9],10 µM
C[C@@](O)(C(=O)Nc1ccc(C(=O)N[C@@H](Cc2ccc(-c3ccccc3)cc2)C(=O)O)cc1Cl)C(F)(F)F,Control,[5],101%
CC(O)(C(=O)Nc1cccc(C(=O)O)c1Cl)C(F)(F)F (stereo unspecified),Cmax,[13],87.3 µM
same,half-life,[14],4.6 h
same,AUC,[15],143 µM·h
same,Tmax,[16],0.5 h
CCCCCCNC(=O)c1ccc(Cl)c(NC(=O)C(C)(O)C(F)(F)F)c1 (stereo unspecified),NA,[10],inactive
CN(CCCO)C(=O)c1ccc(NC(=O)[C@@](C)(O)C(F)(F)F)c(Cl)c1,Control,[5],114%
CC(O)(C(=O)Nc1cc(C(=O)c2ccccc2)ccc1Cl)C(F)(F)F (stereo unspecified),NA,[10],inactive
CC(O)(C(=O)Nc1ccccc1Cl)C(F)(F)F (stereo unspecified),EC50,[9],5.4 µM
C[C@@](O)(C(=O)Nc1ccc(C(=O)N2CCN(c3ccccn3)CC2)cc1Cl)C(F)(F)F,Control,[11],63%
C[C@@](O)(C(=O)Nc1ccc(S(=O)(=O)NCc2ccccn2)cc1Cl)C(F)(F)F,Control,[1],84%
same,Control,[2],64%
